Experimental data as given in ChEMBL document CHEMBL1125797, “Synthesis, characterization and myocardial uptake of cationic bis(arene)technetium(I) complexes” (J Med Chem, 1991).

Experiments:
Rattus norvegicus [1] = assay: Biodistribution of compound in rat liver at 5 min after intravenous administration; type: ADME, organism-based; details: in vivo
Outline: (§1)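 Rats received the 99mTc complex in normal saline (~12.5 μCi/mL) by lateral tail vein injection at ~25 μCi/kg and were killed by cervical dislocation at the stated time. Tissues were washed with saline, blotted, weighed and γ-counted to give percent injected dose/g. Time-course values are averages of male and female rats.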

Rattus norvegicus [2] = assay: Biodistribution of compound in rat liver at 90 min after intravenous administration; type: ADME, organism-based; details: in vivo, 1.5 h; outline: as §1
Rattus norvegicus [3] = assay: Biodistribution of compound in rat lungs at 1440 min after intravenous administration; type: ADME, organism-based, Lung; details: in vivo, 24 h; outline: as §1
Rattus norvegicus [4] = assay: Biodistribution of compound in rat lungs at 180 min after intravenous administration; type: ADME, organism-based, Lung; details: in vivo, 3 h; outline: as §1
Rattus norvegicus [5] = assay: Biodistribution of compound in rat lungs at 360 min after intravenous administration; type: ADME, organism-based, Lung; details: in vivo, 6 h; outline: as §1
Rattus norvegicus [6] = assay: Biodistribution of compound in rat lungs at 45 min after intravenous administration; type: ADME, organism-based, Lung; details: in vivo, 0.75 h; outline: as §1
Rattus norvegicus [7] = assay: Biodistribution of compound in rat lungs at 5 min after intravenous administration; type: ADME, organism-based, Lung; details: in vivo; outline: as §1
Rattus norvegicus [8] = assay: Biodistribution of compound in rat lungs at 90 min after intravenous administration; type: ADME, organism-based, Lung; details: in vivo, 1.5 h; outline: as §1
Rattus norvegicus [9] = assay: Biodistribution of compound in rat muscle at 1440 min after intravenous administration; type: ADME, organism-based, Muscle tissue; details: in vivo, 24 h; outline: as §1
Rattus norvegicus [10] = assay: Biodistribution of compound in rat muscle at 180 min after intravenous administration; type: ADME, organism-based, Muscle tissue; details: in vivo, 3 h; outline: as §1
Rattus norvegicus [11] = assay: Biodistribution of compound in rat muscle at 360 min after intravenous administration; type: ADME, organism-based, Muscle tissue; details: in vivo, 6 h; outline: as §1
Rattus norvegicus [12] = assay: Biodistribution of compound in rat muscle at 45 min after intravenous administration; type: ADME, organism-based, Muscle tissue; details: in vivo, 0.75 h; outline: as §1
Rattus norvegicus [13] = assay: Biodistribution of compound in rat muscle at 5 min after intravenous administration; type: ADME, organism-based, Muscle tissue; details: in vivo; outline: as §1
Rattus norvegicus [14] = assay: Biodistribution of compound in rat muscle at 90 min after intravenous administration; type: ADME, organism-based, Muscle tissue; details: in vivo, 1.5 h; outline: as §1
Rattus norvegicus [15] = assay: Biodistribution of compound in rat bone at 1440 min after intravenous administration; type: ADME, organism-based, Bone element; details: in vivo, 24 h
Outline: (§2)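 Time course in Sprague-Dawley rats after lateral tail-vein injection of the 99mTc complex in normal saline (~12.5 μCi/mL) at ~25 μCi/kg. Tissues were sampled at the stated times, washed with saline, blotted, weighed and γ-counted to give percent injected dose per g. Values are averages of male and female rats.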

Rattus norvegicus [16] = assay: Biodistribution of compound in rat bone at 180 min after intravenous administration; type: ADME, organism-based, Bone element; details: in vivo, 3 h; outline: as §2
Rattus norvegicus [17] = assay: Biodistribution of compound in rat bone at 45 min after intravenous administration; type: ADME, organism-based, Bone element; details: in vivo, 0.75 h; outline: as §2
Rattus norvegicus [18] = assay: Biodistribution of compound in rat bone at 5 min after intravenous administration; type: ADME, organism-based, Bone element; details: in vivo; outline: as §2
Rattus norvegicus [19] = assay: Biodistribution of compound in rat bone at 90 min after intravenous administration; type: ADME, organism-based, Bone element; details: in vivo, 1.5 h; outline: as §2
Rattus norvegicus [20] = assay: Biodistribution of compound in rat bone marrow at 1440 min after intravenous administration; type: ADME, organism-based; details: in vivo, 24 h; outline: as §2
Rattus norvegicus [21] = assay: Biodistribution of compound in rat bone marrow at 180 min after intravenous administration; type: ADME, organism-based; details: in vivo, 3 h; outline: as §2
Rattus norvegicus [22] = assay: Biodistribution of compound in rat bone marrow at 360 min after intravenous administration; type: ADME, organism-based; details: in vivo, 6 h; outline: as §2
Rattus norvegicus [23] = assay: Biodistribution of compound in rat bone marrow at 45 min after intravenous administration; type: ADME, organism-based; details: in vivo, 0.75 h; outline: as §2
Rattus norvegicus [24] = assay: Biodistribution of compound in rat bone marrow at 90 min after intravenous administration; type: ADME, organism-based; details: in vivo, 1.5 h; outline: as §2
Rattus norvegicus [25] = assay: Biodistribution of compound in rat bone marrow at 5 min after intravenous administration; type: ADME, organism-based; details: in vivo; outline: as §2
Rattus norvegicus [26] = assay: Biodistribution of compound in rat brain after 5 min of administration; type: ADME, organism-based; details: in vivo
Rattus norvegicus [27] = assay: Biodistribution of compound in rat eye at 1440 min after intravenous administration; type: ADME, organism-based; details: in vivo, 24 h; outline: as §2
Rattus norvegicus [28] = assay: Biodistribution of compound in rat eye at 180 min after intravenous administration; type: ADME, organism-based; details: in vivo, 3 h; outline: as §2
Rattus norvegicus [29] = assay: Biodistribution of compound in rat eye at 360 min after intravenous administration; type: ADME, organism-based; details: in vivo, 6 h; outline: as §2
Rattus norvegicus [30] = assay: Biodistribution of compound in rat eye at 45 min after intravenous administration; type: ADME, organism-based; details: in vivo, 0.75 h; outline: as §2
Rattus norvegicus [31] = assay: Biodistribution of compound in rat eye at 5 min after intravenous administration; type: ADME, organism-based; details: in vivo; outline: as §2
Rattus norvegicus [32] = assay: Biodistribution of compound in rat eye at 90 min after intravenous administration; type: ADME, organism-based; details: in vivo, 1.5 h; outline: as §2
Rattus norvegicus [33] = assay: Biodistribution of compound in rat feces at 1440 min after intravenous administration; type: ADME, organism-based; details: in vivo, 24 h
Rattus norvegicus [34] = assay: Biodistribution of compound in rat feces at 360 min after intravenous administration; type: ADME, organism-based; details: in vivo, 6 h
Rattus norvegicus [35] = assay: Biodistribution of compound in rat liver at 45 min after intravenous administration; type: ADME, organism-based; details: in vivo, 0.75 h; outline: as §1
Rattus norvegicus [36] = assay: Biodistribution of compound in rat blood at 45 min after intravenous administration; type: ADME, organism-based; details: in vivo, 0.75 h; outline: as §2
Rattus norvegicus [37] = assay: Biodistribution of compound in rat bone at 360 min after intravenous administration; type: ADME, organism-based, Bone element; details: in vivo, 6 h; outline: as §2

Bis(1,3,5-trimethylbenzene)technetium gave a Dose/g (Rattus norvegicus [1]) of 10.4 % dose/organ, a Dose/g (Rattus norvegicus [2]) of 3.6 % dose/organ and a Dose/g (Rattus norvegicus [3]) of 0.2 % dose/organ. For the same substance, the Dose/g (Rattus norvegicus [4]) was 0.48 % dose/organ, the Dose/g (Rattus norvegicus [5]) was 0.34 % dose/organ and the Dose/g (Rattus norvegicus [6]) was 0.86 % dose/organ. For the same substance, the Dose/g (Rattus norvegicus [7]) was 1.15 % dose/organ, the Dose/g (Rattus norvegicus [8]) was 0.6 % dose/organ and the Dose/g (Rattus norvegicus [9]) was 25 % dose/organ. The Dose/g (Rattus norvegicus [10]) was 30 % dose/organ, the Dose/g (Rattus norvegicus [11]) was 29 % dose/organ and the Dose/g (Rattus norvegicus [12]) was 26 % dose/organ. For the same substance, the Dose/g (Rattus norvegicus [13]) was 30 % dose/organ, the Dose/g (Rattus norvegicus [14]) was 25 % dose/organ and the Dose/g (Rattus norvegicus [15]) was 0.8 % dose/organ. The Dose/g (Rattus norvegicus [16]) was 1.5 % dose/organ, the Dose/g (Rattus norvegicus [17]) was 1.8 % dose/organ and the Dose/g (Rattus norvegicus [18]) was 3.5 % dose/organ. The Dose/g (Rattus norvegicus [19]) was 1.4 % dose/organ, the Dose/g (Rattus norvegicus [20]) was 0.02 % dose/organ and the Dose/g (Rattus norvegicus [21]) was 0.13 % dose/organ. For the same substance, the Dose/g (Rattus norvegicus [22]) was 0.09 % dose/organ, the Dose/g (Rattus norvegicus [23]) was 0.36 % dose/organ and the Dose/g (Rattus norvegicus [24]) was 0.13 % dose/organ. The Dose/g (Rattus norvegicus [25]) was 0.37 % dose/organ, the Dose/g (Rattus norvegicus [26]) was 0.1% and the Dose/g (Rattus norvegicus [27]) was 0.01 % dose/organ. It also gave a Dose/g (Rattus norvegicus [28]) of 0.016 % dose, a Dose/g (Rattus norvegicus [29]) of 0.019 % dose and a Dose/g (Rattus norvegicus [30]) of 0.028 % dose. It also gave a Dose/g (Rattus norvegicus [31]) of 0.041 % dose, a Dose/g (Rattus norvegicus [32]) of 0.044 % dose and a Dose/g (Rattus norvegicus [33]) of 36.2 % dose. For the same substance, the Dose/g (Rattus norvegicus [34]) was 0.4 % dose, the Dose/g (Rattus norvegicus [35]) was 3.1 % dose and the Dose/ml (Rattus norvegicus [36]) was 1.24 % dose. The Dose/g (Rattus norvegicus [37]) was 1.3 % dose.
